Data taken from ChEMBL document CHEMBL1131259, “Synthesis and evaluation of diphenyl phosphonate esters as inhibitors of the trypsin-like granzymes A and K and mast cell tryptase” (J Med Chem, 1998).
The source made the active and inactive calls. No cut-off for these calls is given here.

Columns and labels:
[1] = target: T1, Granzyme K (Rattus norvegicus) (UniProt P49864); experiment: Inhibition of rat granzyme K
T1 sequence (whole entry): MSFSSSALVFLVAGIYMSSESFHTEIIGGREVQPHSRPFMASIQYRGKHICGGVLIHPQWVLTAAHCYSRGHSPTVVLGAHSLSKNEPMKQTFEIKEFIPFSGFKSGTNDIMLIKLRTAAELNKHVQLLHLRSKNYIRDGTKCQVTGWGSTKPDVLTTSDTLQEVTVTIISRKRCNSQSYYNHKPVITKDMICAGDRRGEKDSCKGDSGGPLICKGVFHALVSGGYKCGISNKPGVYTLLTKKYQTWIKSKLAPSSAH
How it was run: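 Native rat granzyme K, purified by size-exclusion in 1 M NaCl then MonoS cation exchange. Incubated with inhibitor (1.0–450 μM) at 25 °C in 0.1 M Hepes, 0.01 M CaCl2, pH 7.5 (7.1% DMSO). Timed aliquots were read for residual activity on Cbz-Arg-SBzl with DTNB at 405 nm. k_obs came from ln vt/vo vs time, one or two per inhibitor. For no-inhibition lines, none was seen after 25 min.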

[2] = target: T2, Granzyme A (Homo sapiens) (UniProt P12544); experiment: Inhibition of human granzyme A
T2 sequence (whole entry): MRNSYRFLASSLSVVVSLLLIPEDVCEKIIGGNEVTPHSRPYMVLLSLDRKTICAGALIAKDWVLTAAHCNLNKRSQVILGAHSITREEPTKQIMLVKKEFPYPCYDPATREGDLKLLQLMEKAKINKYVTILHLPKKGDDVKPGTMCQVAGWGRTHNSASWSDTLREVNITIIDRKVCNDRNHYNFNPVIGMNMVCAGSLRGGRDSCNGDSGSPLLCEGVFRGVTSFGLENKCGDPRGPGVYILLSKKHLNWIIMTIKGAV
How it was run: (§1)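 Recombinant human and rat granzyme A, incubated with inhibitor (1.0–450 μM) at 25 °C in 0.1 M Hepes, 0.01 M CaCl2, pH 7.5 (7.6% DMSO). Timed aliquots were read for residual activity on Cbz-Arg-SBzl with DTNB at 405 nm. k_obs came from ln vt/vo vs time over 5–10 points and 2–3 half-lives, two k_obs per inhibitor. DMSO controls were run.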

[3] = target: T3, Serine protease 1 (Bos taurus) (UniProt P00760); experiment: Inhibition of bovine trypsin
T3 sequence (whole entry): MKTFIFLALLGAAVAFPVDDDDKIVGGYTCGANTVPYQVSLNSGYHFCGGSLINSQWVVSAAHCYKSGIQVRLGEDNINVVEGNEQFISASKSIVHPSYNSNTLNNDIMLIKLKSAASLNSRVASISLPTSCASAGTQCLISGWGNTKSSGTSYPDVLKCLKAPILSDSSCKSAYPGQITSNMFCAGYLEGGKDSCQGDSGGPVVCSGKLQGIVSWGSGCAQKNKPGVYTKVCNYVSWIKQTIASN
How it was run: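 Irreversible inhibition assayed by incubation at 25 °C in 0.1 M Hepes, 0.01 M CaCl2, pH 7.5 (2% DMSO), inhibitor 1.0–450 μM. Timed aliquots were read for residual activity on Cbz-Arg-SBzl with DTNB at 410 nm. Pseudo-first-order k_obs came from ln vt/vo vs time, using 5–10 points over 2–3 half-lives, three k_obs per inhibitor. DMSO-only controls were run. For no-inhibition lines, none was seen after 25 min.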

[4] = target: T4, Tryptase (Homo sapiens) (UniProt Q9BZJ3+Q15661+Q9NRR2); experiment: Inhibition of mast cell tryptase; format: protein assay
How it was run: (§2)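 Human lung mast cell tryptase, high-molecular-weight form, heparin-free, active sites titrated with MUGB. Incubated with inhibitor at 25 °C in 0.1 M Hepes, 10% glycerol, 10 mM heparin, pH 7.5 (7.1% DMSO). […] DMSO controls were run.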

[5] = target: T5, Granzyme A (Rattus norvegicus) (UniProt Q8CJF4); experiment: Inhibition of rat granzyme A.; how it was run: as §1
T5 sequence (whole entry): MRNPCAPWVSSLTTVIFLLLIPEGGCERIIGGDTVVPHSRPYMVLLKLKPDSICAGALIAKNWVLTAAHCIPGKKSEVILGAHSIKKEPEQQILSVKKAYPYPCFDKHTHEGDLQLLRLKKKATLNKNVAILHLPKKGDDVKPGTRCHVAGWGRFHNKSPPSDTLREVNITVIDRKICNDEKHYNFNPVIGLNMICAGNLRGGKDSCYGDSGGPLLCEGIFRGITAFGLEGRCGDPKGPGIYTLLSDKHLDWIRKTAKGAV

[6] = target: T4, Tryptase (Homo sapiens); experiment: Compound was evaluated to inhibit mast cell tryptase; No inhibition; format: protein assay; how it was run: as §2

Row | SMILES | kobs/[I] (second-order inactivation rate constant) [1] [M⁻¹ s⁻¹] | kobs/[I] (second-order inactivation rate constant) [2] [M⁻¹ s⁻¹] | K obs / 1 [3] [M⁻¹ s⁻¹] | kobs/[I] (second-order inhibition rate constant) [4] [M⁻¹ s⁻¹] | K obs / 1 [5] [M⁻¹ s⁻¹] | K obs / 1 [6]
1 | NC(N)c1ccc(C(NC(=O)[C@@H]2CCCN2C(=O)CNS(=O)(=O)Cc2ccccc2)P(=O)(Oc2ccccc2)Oc2ccccc2)cc1 (some centres undefined) | 87 | 3650 | 37100 | 2 | – | –
2 | NC(N)c1ccc(C(NC(=O)c2ccccc2Oc2ccccc2)P(=O)(Oc2ccccc2)Oc2ccccc2)cc1 (centres undefined) | 1 | 540 | 670 | 0.4 | 340 | –
3 | C[C@H](NC(=O)[C@@H](C)NC(=O)OCc1ccccc1)C(=O)NC(c1ccc(C(=N)N)cc1)P(=O)(Oc1ccccc1)Oc1ccccc1 (some centres undefined) | 5 | 820 | 3620 | 2 | 480 | –
4 | NCCCCCC(NC(=O)OCc1ccccc1)P(=O)(Oc1ccccc1)Oc1ccccc1 (centres undefined) | 1.1 | 23 | 21 | 0.7 | – | –
5 | CC(C)[C@H](NC(=O)OCc1ccccc1)C(=O)NC(c1ccc(C(=N)N)cc1)P(=O)(Oc1ccccc1)Oc1ccccc1 (some centres undefined) | 0.7 | 6.7 | 41 | 21.2 | – | –
6 | N=C(N)c1ccc(C(NC(=O)/C=C/c2cccs2)P(=O)(Oc2ccccc2)Oc2ccccc2)cc1 (centres undefined) | 4 | 740 | 300 | 1 | 430 | –
7 | C[C@@H](O)[C@H](NC(=O)OCc1ccccc1)C(=O)NC(c1ccc(C(=N)N)cc1)P(=O)(Oc1ccccc1)Oc1ccccc1 (some centres undefined) | 3 | 2220 | 97 | – | – | inactive
8 | N=C(N)c1ccc(C(NC(=O)[C@@H]2CCCN2C(=O)CCc2ccccc2)P(=O)(Oc2ccccc2)Oc2ccccc2)cc1 (some centres undefined) | 50 | 1510 | 1520 | 0.4 | – | –
9 | N=C(N)c1ccc(C(NC(=O)[C@@H]2CCCN2C(=O)c2ccccc2Oc2ccccc2)P(=O)(Oc2ccccc2)Oc2ccccc2)cc1 (some centres undefined) | 60 | 610 | 7760 | 0.9 | – | –
10 | N=C(N)c1ccc(C(NC(=O)/C=C/c2ccco2)P(=O)(Oc2ccccc2)Oc2ccccc2)cc1 (centres undefined) | 32 | 1740 | 360 | – | 1740 | inactive
11 | NCCCCC(NC(=O)OCc1ccccc1)P(=O)(Oc1ccccc1)Oc1ccccc1 (centres undefined) | 23 | 1210 | 6240 | 89 | – | –
12 | C[C@H](NC(=O)OCc1ccccc1)C(=O)N[C@H](C)C(=O)N[C@@H](C)C(=O)NC(c1ccc(C(N)N)cc1)P(=O)(Oc1ccccc1)Oc1ccccc1 (some centres undefined) | 7 | 730 | 1780 | 2 | 590 | –
13 | C[C@H](NC(=O)[C@H]1CCCN1C(=O)OCc1ccccc1)C(=O)NC(c1ccc(C(=N)N)cc1)P(=O)(Oc1ccccc1)Oc1ccccc1 (some centres undefined) | 5 | 380 | 240 | 1 | – | –
14 | C[C@H](NC(=O)[C@@H](CC(=O)O)NC(=O)OCc1ccccc1)C(=O)NC(c1ccc(C(=N)N)cc1)P(=O)(Oc1ccccc1)Oc1ccccc1 (some centres undefined) | 6 | 240 | 2550 | 0.7 | – | –
15 | N=C(N)c1ccc(C(NC(=O)[C@@H]2CCCN2C(=O)OCc2ccccc2)P(=O)(Oc2ccccc2)Oc2ccccc2)cc1 (some centres undefined) | 34 | 790 | 910 | 1.2 | – | –
16 | CC(C)(C)OC(=O)N[C@H](Cc1ccccc1)C(=O)N1CCC[C@H]1C(=O)NC(c1ccc(C(N)N)cc1)P(=O)(Oc1ccccc1)Oc1ccccc1 (some centres undefined) | 56 | 170 | 130 | 0.4 | – | –
17 | C[C@H](NC(=O)[C@@H](C)NC(=O)CCC(=O)O)C(=O)NC(c1ccc(C(=N)N)cc1)P(=O)(Oc1ccccc1)Oc1ccccc1 (some centres undefined) | 0.3 | 260 | 640 | 0.7 | – | –
18 | N=C(N)c1ccc(C(NC(=O)/C=C/c2ccccc2)P(=O)(Oc2ccccc2)Oc2ccccc2)cc1 (centres undefined) | 3 | 400 | 110 | 0.3 | 340 | –
19 | C[C@H](NC(=O)[C@@H](Cc1ccccc1)NC(=O)OCc1ccccc1)C(=O)NC(c1ccc(C(N)N)cc1)P(=O)(Oc1ccccc1)Oc1ccccc1 (some centres undefined) | 4.2 | 1770 | 3010 | 4 | – | –
20 | N=C(N)c1ccc(C(NC(=O)[C@@H]2CCCN2C(=O)CC(c2ccccc2)c2ccccc2)P(=O)(Oc2ccccc2)Oc2ccccc2)cc1 (some centres undefined) | 1830 | 250 | 2660 | – | – | inactive
21 | N=C(N)c1ccc(C(NC(=O)CCC(=O)O)P(=O)(Oc2ccccc2)Oc2ccccc2)cc1 (centres undefined) | 0.3 | 857 | 45 | 0.2 | – | –
22 | N=C(N)c1ccc(CC(NC(=O)OCc2ccccc2)P(=O)(Oc2ccccc2)Oc2ccccc2)cc1 (centres undefined) | 2.1 | 2750 | 24 | 17 | – | –
